In ChEMBL document CHEMBL1156079, “Imidazoquines as antimalarial and antipneumocystis agents” (J Med Chem, 2009):
Converted amounts (≈) assume the structure as drawn.

System: Plasmodium berghei
Experiment: (§1) Antiplasmodial activity against Plasmodium berghei ANKA infected in BALB/c mice (Mus musculus) assessed as parasite-transmission to Anopheles stephensi after feeding on infected mice (Mus musculus) at 10 umol/kg, intraperitoneally administered 4 days after infection measured 10 days after 2 hrs of mosquito feeding by transmission-blocking activity assay relative to control
Format: functional
Conditions: not given
How it was run: (§2)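 Balb/C mice infected with P. berghei ANKA; after 4 days, once gametocytes were seen on Giemsa blood films, groups of six got one intraperitoneal dose (10 or 50 μmol/kg; PBS controls). At 2 h, anesthetized mice fed ca. 50 glucose-starved female An. stephensi for 2 h. Ten days later, 10 mosquitoes per cage dissected; midgut oocysts counted, giving % infected mosquitoes and mean oocysts per mosquito.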
In the case of `COc1cc(NC(C)CCCN2C(=O)CN(C(=O)[C@H](N)Cc3ccccc3)C2(C)C)c2ncccc2c1` (stereo not given in full), the Activity is reported as 43.8%.
With `COc1cc(NC(C)CCCN2C(=O)[C@@H](C)N(C(=O)CN)C2(C)C)c2ncccc2c1` (stereo not given in full) the Activity was 62%.
With `CC[C@H](C)[C@@H](N)C(=O)N1CC(=O)N(CCCC(C)Nc2cc(OC)cc3cccnc23)C1(C)C` (stereo not given in full) the Activity was 83.3%.

System: Plasmodium berghei
Experiment: as §1, with “at 50” for “at 10”
Format: functional
Conditions: not given
How it was run: as §2
`COc1cc(NC(C)CCCN2C(=O)CN(C(=O)[C@H](N)Cc3ccccc3)C2(C)C)c2ncccc2c1` (stereo not given in full) gave an Activity of 40%.
For `COc1cc(NC(C)CCCN2C(=O)[C@@H](C)N(C(=O)CN)C2(C)C)c2ncccc2c1` (stereo not given in full), the Activity was 37.5%.
In the case of `CC[C@H](C)[C@@H](N)C(=O)N1CC(=O)N(CCCC(C)Nc2cc(OC)cc3cccnc23)C1(C)C` (stereo not given in full), the Activity is reported as 62.2%.

System: not listed separately
Experiment: Solubility in water
Format: physicochemical
Conditions: water
`COc1cc(NC(C)CCCN2C(=O)CN(C(=O)[C@H](N)Cc3ccccc3)C2(C)C)c2ncccc2c1` (stereo not given in full) gave a solubility of 5.4 µg/mL (≈ 10.7 µM).
`COc1cc(NC(C)CCCN2C(=O)[C@@H](C)N(C(=O)CN)C2(C)C)c2ncccc2c1` (stereo not given in full) gave a solubility of 110 µg/mL (≈ 257 µM).
`CC[C@H](C)[C@@H](N)C(=O)N1CC(=O)N(CCCC(C)Nc2cc(OC)cc3cccnc23)C1(C)C` (stereo not given in full) showed a solubility of 29.7 µg/mL (≈ 63.2 µM).

System: not listed separately
Experiment: Octanol/water partition coefficient, log P of the compound
Format: physicochemical
Conditions: not given
`COc1cc(NC(C)CCCN2C(=O)CN(C(=O)[C@H](N)Cc3ccccc3)C2(C)C)c2ncccc2c1` (stereo not given in full) gave a logP of 3.6.
In the case of `COc1cc(NC(C)CCCN2C(=O)[C@@H](C)N(C(=O)CN)C2(C)C)c2ncccc2c1` (stereo not given in full), the logP is reported as 2.57.
Work on `CC[C@H](C)[C@@H](N)C(=O)N1CC(=O)N(CCCC(C)Nc2cc(OC)cc3cccnc23)C1(C)C` (stereo not given in full) yielded a logP of 3.4.

System: not listed separately
Experiment: Chemical stability by HPLC analysis
Format: physicochemical
Conditions: not given
With `COc1cc(NC(C)CCCN2C(=O)CN(C(=O)[C@H](N)Cc3ccccc3)C2(C)C)c2ncccc2c1` (stereo not given in full) the Stability was “Stable”.
In the case of `COc1cc(NC(C)CCCN2C(=O)[C@@H](C)N(C(=O)CN)C2(C)C)c2ncccc2c1` (stereo not given in full), the Stability is reported as “Stable”.
For `CC[C@H](C)[C@@H](N)C(=O)N1CC(=O)N(CCCC(C)Nc2cc(OC)cc3cccnc23)C1(C)C` (stereo not given in full), the Stability was “Stable”.

System: Plasmodium falciparum
Experiment: Antiplasmodial activity against chloroquine-resistant blood stage Plasmodium falciparum W2 after 48 hrs by FACS analysis
Format: functional, organism-based
Conditions: W2, 48 h
With `COc1cc(NC(C)CCCN2C(=O)CN(C(=O)[C@H](N)Cc3ccccc3)C2(C)C)c2ncccc2c1` (stereo not given in full) the IC50 was 9.9 µM.
`COc1cc(NC(C)CCCN2C(=O)[C@@H](C)N(C(=O)CN)C2(C)C)c2ncccc2c1` (stereo not given in full) gave an IC50 of 5.5 µM.
With `CC[C@H](C)[C@@H](N)C(=O)N1CC(=O)N(CCCC(C)Nc2cc(OC)cc3cccnc23)C1(C)C` (stereo not given in full) the IC50 was 8.7 µM.

System: Plasmodium berghei
Experiment: Antiplasmodial activity against liver-stage GFP expressing Plasmodium berghei sporozoites infected in human HuH7 cells assessed as inhibition of parasite schizonts development after 48 hrs by FACS analysis
Format: functional, organism-based
Conditions: Huh-7
With `COc1cc(NC(C)CCCN2C(=O)CN(C(=O)[C@H](N)Cc3ccccc3)C2(C)C)c2ncccc2c1` (stereo not given in full) the Activity was “Dose-dependent effect”.
In the case of `COc1cc(NC(C)CCCN2C(=O)[C@@H](C)N(C(=O)CN)C2(C)C)c2ncccc2c1` (stereo not given in full), the Activity is reported as “Dose-dependent effect”.
For `CC[C@H](C)[C@@H](N)C(=O)N1CC(=O)N(CCCC(C)Nc2cc(OC)cc3cccnc23)C1(C)C` (stereo not given in full), the Activity was “Dose-dependent effect”.

Same assay, conditions: Huh-7, Liver
`COc1cc(NC(C)CCCN2C(=O)CN(C(=O)[C@H](N)Cc3ccccc3)C2(C)C)c2ncccc2c1` (stereo not given in full) gave an IC50 of 21 µM.
For `COc1cc(NC(C)CCCN2C(=O)[C@@H](C)N(C(=O)CN)C2(C)C)c2ncccc2c1` (stereo not given in full), the IC50 was 21 µM.
With `CC[C@H](C)[C@@H](N)C(=O)N1CC(=O)N(CCCC(C)Nc2cc(OC)cc3cccnc23)C1(C)C` (stereo not given in full) the IC50 was 13 µM.

System: Pneumocystis carinii
Experiment: Antipneumocystis activity against Pneumocystis carinii assessed as reduction in parasite ATP content after 24 hrs by luciferin-luciferase assay
Format: functional, organism-based
Conditions: not given
How it was run: (§3)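 P. carinii from immunosuppressed, intratracheally inoculated Long Evans and Brown Norway rats, 10⁸ nuclei/ml in supplemented RPMI 1640 with 20% calf serum, pH 7.5–8.0, 380 mOsm. Compounds added in DMSO (final <0.2% v/v). Incubated at 35 °C, 10% CO₂, with daily medium change; sampled at 24, 48 and 72 h. ATP measured by luciferin-luciferase as % of untreated control; triplicate wells across isolation batches, three readings each.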
`COc1cc(NC(C)CCCN2C(=O)CN(C(=O)[C@H](N)Cc3ccccc3)C2(C)C)c2ncccc2c1` (stereo not given in full) showed an IC50 of 24 µM.
In the case of `COc1cc(NC(C)CCCN2C(=O)[C@@H](C)N(C(=O)CN)C2(C)C)c2ncccc2c1` (stereo not given in full), the IC50 is reported as ≥ 50 µM.
`CC[C@H](C)[C@@H](N)C(=O)N1CC(=O)N(CCCC(C)Nc2cc(OC)cc3cccnc23)C1(C)C` (stereo not given in full) showed an IC50 of 27.5 µM.

System: Pneumocystis carinii
Experiment: Antipneumocystis activity against Pneumocystis carinii assessed as reduction in parasite ATP content after 48 hrs by luciferin-luciferase assay
Format: functional, organism-based
Conditions: not given
How it was run: as §3
`COc1cc(NC(C)CCCN2C(=O)CN(C(=O)[C@H](N)Cc3ccccc3)C2(C)C)c2ncccc2c1` (stereo not given in full) showed an IC50 of 18.5 µM.
`COc1cc(NC(C)CCCN2C(=O)[C@@H](C)N(C(=O)CN)C2(C)C)c2ncccc2c1` (stereo not given in full) showed an IC50 of 75.4 µM.
Work on `CC[C@H](C)[C@@H](N)C(=O)N1CC(=O)N(CCCC(C)Nc2cc(OC)cc3cccnc23)C1(C)C` (stereo not given in full) yielded an IC50 of 16 µM.

System: Pneumocystis carinii
Experiment: Antipneumocystis activity against Pneumocystis carinii assessed as reduction in parasite ATP content after 72 hrs by luciferin-luciferase assay
Format: functional, organism-based
Conditions: not given
How it was run: as §3
Work on `COc1cc(NC(C)CCCN2C(=O)CN(C(=O)[C@H](N)Cc3ccccc3)C2(C)C)c2ncccc2c1` (stereo not given in full) yielded an IC50 of 10.1 µM.
`COc1cc(NC(C)CCCN2C(=O)[C@@H](C)N(C(=O)CN)C2(C)C)c2ncccc2c1` (stereo not given in full) showed an IC50 of 52.2 µM.
`CC[C@H](C)[C@@H](N)C(=O)N1CC(=O)N(CCCC(C)Nc2cc(OC)cc3cccnc23)C1(C)C` (stereo not given in full) showed an IC50 of 9.8 µM.

System: Pneumocystis carinii
Experiment: Antipneumocystis activity against Pneumocystis carinii assessed as reduction in parasite ATP content after 24 to 72 hrs by luciferin-luciferase assay
Format: functional, organism-based
Conditions: not given
How it was run: as §3
For `COc1cc(NC(C)CCCN2C(=O)CN(C(=O)[C@H](N)Cc3ccccc3)C2(C)C)c2ncccc2c1` (stereo not given in full), the Activity was “Dose-dependent effect”.
In the case of `COc1cc(NC(C)CCCN2C(=O)[C@@H](C)N(C(=O)CN)C2(C)C)c2ncccc2c1` (stereo not given in full), the Activity is reported as “Dose-dependent effect”.
With `CC[C@H](C)[C@@H](N)C(=O)N1CC(=O)N(CCCC(C)Nc2cc(OC)cc3cccnc23)C1(C)C` (stereo not given in full) the Activity was “Dose-dependent effect”.

System: Pneumocystis carinii
Experiment: Antipneumocystis activity against Pneumocystis carinii assessed as reduction in parasite ATP content at < 0.2% v/v by luciferin-luciferase assay
Format: functional, organism-based
Conditions: TDE = time-dependent effect
With `COc1cc(NC(C)CCCN2C(=O)CN(C(=O)[C@H](N)Cc3ccccc3)C2(C)C)c2ncccc2c1` (stereo not given in full) the Activity was “tde”.
With `COc1cc(NC(C)CCCN2C(=O)[C@@H](C)N(C(=O)CN)C2(C)C)c2ncccc2c1` (stereo not given in full) the Activity was “tde”.
For `CC[C@H](C)[C@@H](N)C(=O)N1CC(=O)N(CCCC(C)Nc2cc(OC)cc3cccnc23)C1(C)C` (stereo not given in full), the Activity was “tde”.

System: A549
Experiment: Cytotoxicity against human A549 cells after 72 hrs
Format: cell-based
Conditions: A549, 72 h
`COc1cc(NC(C)CCCN2C(=O)CN(C(=O)[C@H](N)Cc3ccccc3)C2(C)C)c2ncccc2c1` (stereo not given in full) gave an IC50 of 9.1 µM.
In the case of `COc1cc(NC(C)CCCN2C(=O)[C@@H](C)N(C(=O)CN)C2(C)C)c2ncccc2c1` (stereo not given in full), the IC50 is reported as > 100 µM.
In the case of `CC[C@H](C)[C@@H](N)C(=O)N1CC(=O)N(CCCC(C)Nc2cc(OC)cc3cccnc23)C1(C)C` (stereo not given in full), the IC50 is reported as 14.9 µM.

Species: Homo sapiens
Experiment: Half life in human plasma by HPLC analysis
Conditions: not given
With `COc1cc(NC(C)CCCN2C(=O)CN(C(=O)[C@H](N)Cc3ccccc3)C2(C)C)c2ncccc2c1` (stereo not given in full) the half-life was > 72 h.
In the case of `COc1cc(NC(C)CCCN2C(=O)[C@@H](C)N(C(=O)CN)C2(C)C)c2ncccc2c1` (stereo not given in full), the half-life is reported as > 72 h.
In the case of `CC[C@H](C)[C@@H](N)C(=O)N1CC(=O)N(CCCC(C)Nc2cc(OC)cc3cccnc23)C1(C)C` (stereo not given in full), the half-life is reported as > 72 h.
